Results taken from ChEMBL document CHEMBL3526050, “Elucidation of the metabolic pathways and the resulting multiple metabolites of almorexant, a dual orexin receptor antagonist, in humans” (Drug Metab Dispos, 2013).
Blank lines part the entries; values can stand above or below the compound they belong to.

Assays:
[1] = Drug level in feces of healthy human treated with [14C]almorexant at 200 mg, po dosed as single dose; assay type: ADME, organism-based; details: in vivo
How it was run: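 Feces pooled by weight across 6 subjects (0–48 to 192–332 h) and extracted three times with acetonitrile, then dried and reconstituted. Analyzed by radio-LC-MS/MS with a methanol/acetonitrile gradient and scintillation-counted fractions. Procedural recovery was 73.0%. Reported as percent of administered radioactive dose.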

Homo sapiens [2] = experiment: Cmax in healthy human assessed as total radioactivity at 200 mg, po dosed as single dose; assay type: ADME, organism-based; set-up: dose 200 mg, route oral; details: in vivo
How it was run: (§1)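 Six fasted healthy male subjects given one oral capsule of 200 mg almorexant with about 84 µCi 14C. EDTA blood taken pre-dose to 240 h. Whole blood (solubilized, peroxide-treated) and plasma counted in triplicate by liquid scintillation. Noncompartmental PK: Cmax/Tmax read directly, linear trapezoidal AUC extrapolated via λz, t1/2 = ln2/λz. Geometric mean (95% CI), Tmax median (range).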

[3] = Half life in healthy human at 200 mg, po dosed as single dose; assay type: ADME, organism-based; details: in vivo
How it was run: (§2)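 Plasma parent and metabolites M3, M5, M6, M8 after one 200 mg oral 14C dose in 6 fasted male subjects, sampled 0.17–240 h. Validated LC-MS/MS with penta-deuterated internal standards and positive ESI. Low range 0.4/1.0–100 ng/mL using supported liquid extraction, high range 50–1000 ng/mL using protein precipitation. Noncompartmental analysis, geometric means (95% CI), Tmax median (range).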

Plasma [4] = experiment: Half life in healthy human plasma assessed as radioactivity at 200 mg, po dosed as single dose; assay type: ADME, organism-based; details: in vivo; how it was run: as §1
Homo sapiens [5] = experiment: Toxicity in healthy human at 200 mg, po dosed as single dose; assay type: organism-based; details: in vivo
Plasma [6] = experiment: Tmax in healthy human plasma assessed as radioactivity at 200 mg, po dosed as single dose; assay type: ADME, organism-based; details: in vivo; how it was run: as §1
Homo sapiens [7] = experiment: Toxicity in healthy human assessed as effect on ECG variables parameters at 200 mg, po dosed as single dose; assay type: organism-based; details: in vivo
Homo sapiens [8] = experiment: Tmax in healthy human assessed as total radioactivity at 200 mg, po dosed as single dose; assay type: ADME, organism-based; details: in vivo; how it was run: as §1
[9] = Tmax in healthy human at 200 mg, po dosed as single dose; assay type: ADME, organism-based; details: in vivo; how it was run: as §2
Plasma [10] = experiment: AUC (0 to infinity) in healthy human plasma assessed as radioactivity at 200 mg, po dosed as single dose; assay type: ADME, organism-based; set-up: dose 200 mg, time infinity, route oral; details: in vivo; how it was run: as §1
Blood [11] = experiment: Tmax in healthy human whole blood assessed as radioactivity at 200 mg, po dosed as single dose; assay type: ADME, organism-based; details: in vivo; how it was run: as §1
Homo sapiens [12] = experiment: Drug level in healthy human at 200 mg, po dosed as single dose relative to total radioactivity; assay type: ADME, organism-based; details: in vivo
How it was run: (§3)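 Plasma from 6 subjects given one 200 mg oral 14C dose, pooled over at least 2 time points and acetonitrile-precipitated. Radio-LC-MS/MS used a C18 column with ammonium formate pH 4.0/acetonitrile gradient and 0.15-min fractions scintillation-counted. Peak radioactivity converted to ng-equivalents/mL to give AUC0-t. Co-eluting metabolites grouped and expressed relative to parent AUC and to total radioactivity.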

Homo sapiens [13] = experiment: Toxicity in healthy human assessed as incidence of adverse events at 200 mg, po dosed as single dose; assay type: organism-based; details: in vivo
[14] = Drug excretion in healthy human feces assessed as total radioactivity at 200 mg, po dosed as single dose; assay type: ADME, organism-based; details: in vivo
How it was run: (§4)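 Urine collected in 8-h then 24-h intervals, and all feces for 10 days (longer if recovery <90%) after one 200 mg oral 14C dose in 6 fasted males. Urine counted directly by liquid scintillation. Feces homogenized in water, and about 300 mg aliquots combusted before counting, done in triplicate. Stearic acid 14C quality controls were included.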

Homo sapiens [15] = experiment: Toxicity in healthy human assessed as effect on vital signs parameters at 200 mg, po dosed as single dose; assay type: organism-based; details: in vivo
[16] = Drug excretion in healthy human urine assessed as total radioactivity at 200 mg, po dosed as single dose; assay type: ADME, organism-based; details: in vivo; how it was run: as §4
Plasma [17] = experiment: Cmax in healthy human plasma assessed as radioactivity at 200 mg, po dosed as single dose; assay type: ADME, organism-based; set-up: dose 200 mg, route oral; details: in vivo; how it was run: as §1
Blood [18] = experiment: Cmax in healthy human whole blood assessed as radioactivity at 200 mg, po dosed as single dose; assay type: ADME, organism-based; set-up: dose 200 mg, route oral; details: in vivo; how it was run: as §1
Homo sapiens [19] = experiment: Toxicity in healthy human assessed as effect on clinical laboratory parameters at 200 mg, po dosed as single dose; assay type: organism-based; details: in vivo
[20] = Cmax in healthy human at 200 mg, po dosed as single dose; assay type: ADME, organism-based; set-up: dose 200 mg, route oral; details: in vivo; how it was run: as §2
Homo sapiens [21] = experiment: Tlast in healthy human assessed as total radioactivity at 200 mg, po dosed as single dose; assay type: ADME, organism-based; details: in vivo
Homo sapiens [22] = experiment: Tlast in healthy human at 200 mg, po dosed as single dose; assay type: ADME, organism-based; details: in vivo; how it was run: as §3
Homo sapiens [23] = experiment: AUC (0 to t) in healthy human assessed as total radioactivity at 200 mg, po dosed as single dose; details: in vivo
Homo sapiens [24] = experiment: AUC (0 to t) in healthy human at 200 mg, po dosed as single dose; assay type: ADME, organism-based, Plasma; details: in vivo; how it was run: as §3
Blood [25] = experiment: AUC (0 to infinity) in healthy human whole blood assessed as radioactivity at 200 mg, po dosed as single dose; assay type: ADME, organism-based; set-up: dose 200 mg, route oral, time infinity; details: in vivo; how it was run: as §1
Blood [26] = experiment: Half life in healthy human whole blood assessed as radioactivity at 200 mg, po dosed as single dose; assay type: ADME, organism-based; details: in vivo; how it was run: as §1
Plasma [27] = experiment: Drug level in plasma of healthy human treated with [14C]almorexant at 200 mg, po dosed as single dose; assay type: ADME, organism-based; details: in vivo; how it was run: as §3
[28] = Ratio of drug level in whole blood to plasma in healthy human at 200 mg, po dosed as single dose; assay type: ADME, organism-based; details: whole blood and plasma; how it was run: as §1
[29] = AUC (0 to infinity) in healthy human at 200 mg, po dosed as single dose; assay type: ADME, organism-based; set-up: dose 200 mg, route oral, time infinity; details: plasma; how it was run: as §2
Homo sapiens [30] = experiment: Cmax in healthy human treated with [14C]almorexant at 200 mg, po dosed as single dose; assay type: ADME, organism-based; set-up: dose 200 mg, route oral; details: in vivo
Homo sapiens [31] = experiment: Tmax in healthy human treated with [14C]almorexant at 200 mg, po dosed as single dose; assay type: ADME, organism-based; details: in vivo; how it was run: as §2
Homo sapiens [32] = experiment: Half life in healthy human treated with [14C]almorexant at 200 mg, po dosed as single dose; assay type: ADME, organism-based; details: in vivo; how it was run: as §2
Homo sapiens [33] = experiment: AUC (0 to infinity) in healthy human treated with [14C]almorexant at 200 mg, po dosed as single dose; assay type: ADME, organism-based, Plasma; set-up: dose 200 mg, route oral, time infinity; details: in vivo
Homo sapiens [34] = experiment: Drug level in healthy human treated with [14C]almorexant at 200 mg, po dosed as single dose relative to almorexant; assay type: ADME, organism-based; details: in vivo; how it was run: as §3
Homo sapiens [35] = experiment: AUC (0 to t) in healthy human treated with [14C]almorexant at 200 mg, po dosed as single dose; assay type: ADME, organism-based, Plasma; details: in vivo; how it was run: as §3
Homo sapiens [36] = experiment: Tlast in healthy human treated with [14C]almorexant at 200 mg, po dosed as single dose; assay type: ADME, organism-based; details: in vivo; how it was run: as §3
Homo sapiens [37] = experiment: Drug level in healthy human treated with [14C]almorexant at 200 mg, po dosed as single dose relative to total radioactivity; assay type: ADME, organism-based; details: in vivo; how it was run: as §3
Homo sapiens [38] = experiment: Volume of distribution in po dosed healthy human; assay type: ADME, organism-based; details: in vivo
[39] = Terminal half life in po dosed healthy human; assay type: ADME, organism-based; details: in vivo, read-out: beta t1/2 (converted)
[40] = Tmax in po dosed healthy human receiving additional evening dose; assay type: ADME, organism-based; details: in vivo
[41] = Tmax in po dosed healthy human; assay type: ADME, organism-based; details: in vivo
[42] = Clearance in po dosed healthy human; assay type: ADME, organism-based; details: in vivo
[43] = Absolute bioavailability in po dosed healthy human; assay type: ADME, organism-based; details: in vivo

Drug metabolism [1]: metabolite_detected
Compound: CNC(=O)[C@@H](c1ccccc1)N1CCc2cc(O)c(O)cc2[C@@H]1CCc1ccc(C(F)(F)F)cc1

Cmax (Homo sapiens [30]): 61.4 ng/mL
Tmax (Homo sapiens [31]): 1 h
t1/2 (Homo sapiens [32]): 21.7 h
Drug metabolism [1]: metabolite_detected
AUC (Homo sapiens [33]): 386 ng·h/mL
Drug metabolism (Plasma [27]): metabolite_detected
Compound: CNC(=O)[C@@H](c1ccccc1)N1CCc2cc(OC)c(O)cc2[C@@H]1CCc1ccc(C(F)(F)F)cc1

Cmax (Homo sapiens [30]): 25.7 ng/mL
Tmax (Homo sapiens [31]): 0.8 h
t1/2 (Homo sapiens [32]): 22.1 h
Drug metabolism [1]: metabolite_detected
AUC (Homo sapiens [33]): 160 ng·h/mL
Drug metabolism (Plasma [27]): metabolite_detected
Compound: CNC(=O)[C@@H](c1ccccc1)N1CCc2cc(O)c(OC)cc2[C@@H]1CCc1ccc(C(F)(F)F)cc1

Vd (Homo sapiens [38]): 683 L
half-life [39]: 17.8 h
Tmax [40]: 3 h
Tmax [41]: 0.8 h
CL/F [42]: 717 mL/min
bioavailability [43]: 11.4%
Compound: CNC(=O)[C@@H](c1ccccc1)N1CCc2cc(OC)c(OC)cc2[C@@H]1CCc1ccc(C(F)(F)F)cc1 [ALMOREXANT]

The next lines start with the compound.

Compound: CNC(=O)[C@@H](c1ccccc1)[n+]1ccc2cc(O)c(OC)cc2c1CCc1ccc(C(F)(F)F)cc1
Drug metabolism [1]: metabolite_detected

Compound: CNC(=O)[C@@H](c1ccccc1)N1CCc2cc(OC)c(OC)cc2[14C@@H]1CCc1ccc(C(F)(F)F)cc1
Cmax (Homo sapiens [2]): 1050 ng.Eq/ml
half-life [3]: 17.8 h
t1/2 (Plasma [4]): 78 h
Activity (Homo sapiens [5]): Non-toxic
Tmax (Plasma [6]): 1 h
Activity (Homo sapiens [7]): Non-toxic
Tmax (Homo sapiens [8]): 1.6 h
Tmax [9]: 0.8 h
AUC (Plasma [10]): 51547 ng.Eq.hr/ml
Tmax (Blood [11]): 1 h
Drug uptake (Homo sapiens [12]): 0.11%
Activity (Homo sapiens [13]): Non-toxic
Drug excretion [14]: 38.7%
Activity (Homo sapiens [15]): Non-toxic
Drug metabolism [1]: metabolite_detected
Drug excretion [16]: 8.34%
Cmax (Plasma [17]): 1060 ng.Eq/ml
Cmax (Blood [18]): 678 ng.Eq/ml
Activity (Homo sapiens [19]): Non-toxic
Cmax [20]: 113 ng/mL
Tlast (Homo sapiens [21]): 300 h
Tlast (Homo sapiens [22]): 1.6 h
AUC(0-t) (Homo sapiens [23]): 54100 ng.Eq.hr/ml
AUCt (Homo sapiens [24]): 61.2 ng.Eq.hr/ml
AUC (Blood [25]): 26321 ng.Eq.hr/ml
t1/2 (Blood [26]): 39 h
Drug metabolism (Plasma [27]): metabolite_detected
blood plasma ratio [28]: 0.51
AUC(0-inf) [29]: 262 ng·h/mL

Compound: COc1cc2c(cc1OC)[C@H](CCc1ccc(C(F)(F)F)cc1)NC[C@H]2O (racemic)
Drug uptake (Homo sapiens [34]): 28.1%
AUCt (Homo sapiens [35]): 17.2 ng.Eq.hr/ml
Tmax [9]: 1.6 h
Tlast (Homo sapiens [36]): 1.6 h
Drug uptake (Homo sapiens [37]): 0.03%
